Laboratory results published in ChEMBL document CHEMBL3875163, “Novel urea and bis-urea primaquine derivatives with hydroxyphenyl or halogenphenyl substituents: Synthesis and biological evaluation” (Eur J Med Chem, 2016).
In brackets after ≈: the same amount, converted by molar mass.

Experiments:
[1] = Growth inhibition of mouse L1210 cells after 72 hrs by MTT assay; format: functional, cell-based; conditions: L1210, 72 h
[2] = Antioxidant activity assessed as DPPH radical scavenging activity at 100 uM after 20 mins relative to control; format: functional
Summary of the method: (§1)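 Compound in DMSO added to DPPH in absolute ethanol, 0.1 mM final; absorbance at 517 nm after 20 and 60 min at room temperature. At least triplicate.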

Glycine max = experiment: Inhibition of soybean LOX assessed as reduction in conversion of sodium linoleate to 13-hydroperoxylinoleic acid at 1 x 10^-4 M relative to control
Summary of the method: (§2)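 Soybean lipoxygenase incubated at room temperature with sodium linoleate (0.1 mM) and test compound (DMSO stocks); formation of 13-hydroperoxylinoleic acid read at 234 nm. Single-point screening at 1 × 10^-4 M; IC50 from several concentrations. At least triplicate.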

[3] = Growth inhibition of human Molt4/C8 cells after 72 hrs by MTT assay; format: functional, cell-based; conditions: MOLT-4, 72 h
[4] = Antioxidant activity assessed as DPPH radical scavenging activity at 100 uM after 60 mins relative to control; format: functional; summary of the method: as §1
[5] = Growth inhibition of human NCI-H460 cells after 72 hrs by MTT assay; format: functional, cell-based; conditions: NCI-H460, 72 h
Summary of the method: (§3)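 Modified NCI DTP protocol: cells in DMEM with 10% FBS, 2 mM glutamine, antibiotics, 37 °C, 5% CO2; seeded 1 × 10^4 to 3 × 10^4 cells/ml on day 0, exposed to five 10-fold dilutions (10^-8 to 10^-4 M) for 72 h; solvent control. MTT read-out; quadruplicate points in three experiments; IC50 by linear regression of growth percentages bracketing 50%.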

[6] = Growth inhibition of human MCF7 cells after 72 hrs by MTT assay; format: functional, cell-based; conditions: MCF7, 72 h; summary of the method: as §3
[7] = Growth inhibition of human SW620 cells after 72 hrs by MTT assay; format: functional, cell-based; conditions: SW-620, 72 h; summary of the method: as §3
[8] = Growth inhibition of human MIAPaCa2 cells after 72 hrs by MTT assay; format: functional, cell-based; conditions: MIA PaCa-2, 72 h
[9] = Growth inhibition of human HeLa cells after 72 hrs by MTT assay; format: functional, cell-based
[10] = Inhibition of soybean LOX assessed as reduction in conversion of sodium linoleate to 13-hydroperoxylinoleic acid; parameters: species or system Glycine max; summary of the method: as §2
[11] = Growth inhibition of human CEM cells after 72 hrs by MTT assay; format: functional, cell-based; conditions: CCRF-CEM
[12] = Antioxidant activity assessed as inhibition of AAPH-induced linoleic acid lipid peroxidation at 1 x 10^-4 M by UV-absorbance method relative to control; format: functional
Summary of the method: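 Linoleic acid peroxidation: 16 mM sodium linoleate dispersion in 0.05 M phosphate buffer pH 7.4 at 37 °C under air, initiated by AAPH (40 mM solution); compound at 1 × 10^-4 M; oxidation followed at 234 nm. At least triplicate.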

Candida albicans = experiment: Antifungal activity against Candida albicans ATCC 90028 after 18 hrs by serial microdilution broth assay; format: functional; conditions: ATCC 90028, 18 h
Summary of the method: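 Yeast microdilution in RPMI 1640 with glutamine plus 2% glucose, 1000 to 0.78125 µg/ml from 10 mg/ml DMSO stocks. Growth read with XTT (10 mg/ml) mixed 7:1 with menadione (1 mg/ml in acetone), absorbance at 540 nm. MIC taken as lowest concentration giving 50% growth inhibition versus untreated cells; tests in duplicate.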

Staphylococcus aureus [13] = experiment: Antibacterial activity against methicillin sensitive Staphylococcus aureus ATCC 25213 after 18 hrs by serial microdilution broth assay; format: functional; conditions: ATCC 25213, 18 h
Summary of the method: (§4)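 Broth microdilution MIC per EUCAST for aerobic bacteria in Mueller-Hinton broth, serial dilution 1000 to 0.78125 µg/ml from 10 mg/ml DMSO stocks. Inoculum from trypticase soy broth cultures (18 h, 37 °C), set to 0.5 McFarland in PBS pH 7.4, diluted 1:10. 18 h aerobic incubation at 35 °C in dark, then TTC 0.5 mg/ml for 3 h, HCl-isopropanol, A490. MIC = lowest concentration giving 50% inhibition versus untreated; duplicates.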

Pseudomonas aeruginosa [14] = experiment: Antibacterial activity against Pseudomonas aeruginosa ATCC 27853 after 18 hrs by serial microdilution broth assay; format: functional; conditions: ATCC 27853, 18 h; summary of the method: as §4
Enterococcus faecalis [15] = experiment: Antibacterial activity against vancomycin resistant Enterococcus faecalis MFBF 11419 after 18 hrs by serial microdilution broth assay; format: functional; conditions: MFBF 11419, 18 h
Summary of the method: (§5)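 EUCAST-based broth microdilution in Mueller-Hinton broth. Glycerol stock cultures grown in trypticase soy broth 18 h at 37 °C; inoculum in PBS pH 7.4 at 0.5 McFarland, diluted 1:10 in broth. Compounds from DMSO stocks, 1000 to 0.78125 µg/ml; 18 h aerobic, 35 °C, dark. TTC 0.5 mg/ml added, 3 h, then HCl/isopropanol, A490. MIC = lowest concentration giving 50% inhibition vs untreated; duplicates, averaged.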

Staphylococcus aureus [16] = experiment: Antibacterial activity against Staphylococcus aureus ATCC 6538 after 18 hrs by serial microdilution broth assay; format: functional; conditions: ATCC 6538, 18 h; summary of the method: as §4
Escherichia coli = experiment: Antibacterial activity against Escherichia coli ATCC 10535 after 18 hrs by serial microdilution broth assay; format: functional; conditions: ATCC 10535, 18 h; summary of the method: as §4
Staphylococcus aureus [17] = experiment: Antibacterial activity against methicillin resistant Staphylococcus aureus MFBF 10679 after 18 hrs by serial microdilution broth assay; format: functional; conditions: MFBF 10679, 18 h; summary of the method: as §5
Staphylococcus aureus [18] = experiment: Antibacterial activity against methicillin resistant Staphylococcus aureus MFBF 10682 after 18 hrs by serial microdilution broth assay; format: functional; conditions: MFBF 10682, 18 h; summary of the method: as §5
Pseudomonas aeruginosa [19] = experiment: Antibacterial activity against multi-drug resistant Pseudomonas aeruginosa MFBF after 18 hrs by serial microdilution broth assay; format: functional; summary of the method: as §5
Bacillus spizizenii = experiment: Antibacterial activity against Bacillus subtilis ATCC 6633 after 18 hrs by serial microdilution broth assay; format: functional; conditions: ATCC 6633, 18 h; summary of the method: as §4
Staphylococcus aureus [20] = experiment: Antibacterial activity against methicillin sensitive Staphylococcus aureus ATCC 25923 after 18 hrs by serial microdilution broth assay; format: functional; conditions: ATCC 25923, 18 h; summary of the method: as §5
Pseudomonas aeruginosa [21] = experiment: Antibacterial activity against Pseudomonas aeruginosa ATCC 9027 after 18 hrs by serial microdilution broth assay; format: functional; conditions: ATCC 9027, 18 h; summary of the method: as §5
Bacillus cereus = experiment: Antibacterial activity against Bacillus cereus ATCC 11778 after 18 hrs by serial microdilution broth assay; format: functional; conditions: ATCC 11778, 18 h; summary of the method: as §4
Bacillus pumilus = experiment: Antibacterial activity against Bacillus pumilus NCTC 8241 after 18 hrs by serial microdilution broth assay; format: functional; conditions: NCTC 8241, 18 h; summary of the method: as §4
Enterococcus faecalis [22] = experiment: Antibacterial activity against vancomycin susceptible Enterococcus faecalis ATCC 29212 after 18 hrs by serial microdilution broth assay; format: functional; conditions: ATCC 29212, 18 h; summary of the method: as §4

| SMILES | IC50 [1] [µM] | Activity [2] [%] | inhibition (Glycine max) [%] | IC50 [3] [µM] | Activity [4] [%] | IC50 [5] [µM] | IC50 [6] [µM] | IC50 [7] [µM] | IC50 [8] [µM] | IC50 [9] [µM] | IC50 [11] [µM] | inhibition [12] [%] | also measured |
| --- | --- | --- | --- | --- | --- | --- | --- | --- | --- | --- | --- | --- | --- |
| COc1cc(NC(C)CCCNC(=O)NNC(=O)Nc2ccc(C(F)(F)F)cc2)c2ncccc2c1 (configuration not stated) | 18 | 99 | 55.8 | 24 | 96.1 | 12 | 0.1 | 12 | 19 | 15 | 18 | 75.3 | IC50 [10]: 85 µM |
| COc1cc(NC(C)CCCNC(=O)NNC(=O)Nc2ccc(O)cc2)c2ncccc2c1 (configuration not stated) | 95 | 99.3 | 33.4 | 104 | 100 | > 100 | 2.6 | > 100 | 142 | 85 | 111 | 61.9 |  |
| COc1cc(NC(C)CCCNC(=O)Nc2ccc(O)cc2)c2ncccc2c1 (configuration not stated) | 21 | 95.5 | 49.9 | 21 | 94.5 | 34 | 5.2 | 30 | 57 | 70 | 23 | 54 |  |
| CC(Cc1ccc(O)c(O)c1)C(C)Cc1ccc(O)c(O)c1 (configuration not stated) [NORDIHYDROGUAIARETIC ACID] |  | 83 | 83 |  | 97 |  |  |  |  |  |  |  | IC50 [10]: 4.5 µM |
| C[C@@H](c1ncncc1F)[C@](O)(Cn1cncn1)c1ccc(F)cc1F [VORICONAZOLE] |  |  |  |  |  |  |  |  |  |  |  |  | MIC50 (Candida albicans): 0.5 µg/mL (≈ 1.43 µM) |
| COc1cc(NC(C)CCCNC(=O)NNC(=O)Nc2cc(C(F)(F)F)cc(C(F)(F)F)c2)c2ncccc2c1 (configuration not stated) | 18 | 86.8 | 33.9 | 22 | 88 | 18 | 2.4 | 16 | 20 | 17 | 13 | 39.9 |  |
| COc1cc(NC(C)CCCNC(=O)NNC(=O)Nc2cccc(F)c2)c2ncccc2c1 (configuration not stated) | 108 | 75.7 | 67.4 | ≥ 250 | 100 | 50 | 0.15 | 9.5 | 69 | > 250 | 98 | 58.2 | IC50 [10]: 40 µM |
| COc1cc(NC(C)CCCNC(=O)Nc2ccc(Cl)cc2)c2ncccc2c1 (configuration not stated) | 19 | 24 | 21.6 | 24 | 37 | 34 | 12 | 28 | 22 | 18 | 24 | 81.9 |  |
| COc1cc(NC(C)CCCN)c2ncccc2c1 (configuration not stated) [PRIMAQUINE] |  |  |  |  |  |  |  |  |  |  |  |  | MIC50 (Staphylococcus aureus [13]): 70 µg/mL (≈ 270 µM); MIC50 (Pseudomonas aeruginosa [14]): 65 µg/mL (≈ 251 µM); MIC50 (Enterococcus faecalis [15]): > 100 µg/mL; MIC50 (Staphylococcus aureus [16]): 70 µg/mL (≈ 270 µM); MIC50 (Escherichia coli): 65 µg/mL (≈ 251 µM); MIC50 (Staphylococcus aureus [17]): 70 µg/mL (≈ 270 µM); MIC50 (Staphylococcus aureus [18]): 60 µg/mL (≈ 231 µM); MIC50 (Pseudomonas aeruginosa [19]): 70 µg/mL (≈ 270 µM); MIC50 (Bacillus spizizenii): 80 µg/mL (≈ 308 µM); MIC50 (Staphylococcus aureus [20]): 70 µg/mL (≈ 270 µM); MIC50 (Pseudomonas aeruginosa [21]): 70 µg/mL (≈ 270 µM); MIC50 (Candida albicans): 350 µg/mL (≈ 1350 µM); MIC50 (Bacillus cereus): 70 µg/mL (≈ 270 µM); MIC50 (Bacillus pumilus): 70 µg/mL (≈ 270 µM); MIC50 (Enterococcus faecalis [22]): > 100 µg/mL |
| COc1cc(NC(C)CCCNC(=O)NNC(=O)Nc2cccc(C(F)(F)F)c2)c2ncccc2c1 (configuration not stated) | 4 | 98.3 | 51.4 | 36 | 91.2 | 20 | 0.19 | 21 | 5.6 | 4.9 | 6.9 | 52.6 |  |
| COc1cc(NC(C)CCCNC(=O)Nc2cccc(C(F)(F)F)c2)c2ncccc2c1 (configuration not stated) | 9.2 | 31.3 | 48.3 | 20 | 47.7 | 21 | 3.3 | 22 | 17 | 14 | 19 | 71.8 |  |
| CN(C)[C@@H]1C(O)=C(C(N)=O)C(=O)[C@@]2(O)C(O)=C3C(=O)c4c(O)cccc4[C@@](C)(O)[C@H]3C[C@@H]12 [TETRACYCLINE] |  |  |  |  |  |  |  |  |  |  |  |  | MIC50 (Staphylococcus aureus [13]): 0.156 µg/mL (≈ 0.351 µM); MIC50 (Pseudomonas aeruginosa [14]): 3 µg/mL (≈ 6.75 µM); MIC50 (Enterococcus faecalis [15]): > 128 µg/mL; MIC50 (Staphylococcus aureus [16]): 0.15 µg/mL (≈ 0.338 µM); MIC50 (Escherichia coli): 2.5 µg/mL (≈ 5.63 µM); MIC50 (Staphylococcus aureus [17]): 0.312 µg/mL (≈ 0.702 µM); MIC50 (Staphylococcus aureus [18]): 0.312 µg/mL (≈ 0.702 µM); MIC50 (Pseudomonas aeruginosa [19]): > 128 µg/mL; MIC50 (Bacillus spizizenii): 0.312 µg/mL (≈ 0.702 µM); MIC50 (Staphylococcus aureus [20]): 0.312 µg/mL (≈ 0.702 µM); MIC50 (Pseudomonas aeruginosa [21]): 3 µg/mL (≈ 6.75 µM); MIC50 (Bacillus cereus): 0.312 µg/mL (≈ 0.702 µM); MIC50 (Bacillus pumilus): 0.156 µg/mL (≈ 0.351 µM); MIC50 (Enterococcus faecalis [22]): 0.312 µg/mL (≈ 0.702 µM) |
